Test system: MS2 coat protein
Assay: apparent Kd, MS2 coat protein; higher = weaker binding; RNA-MaP array; FMN 200 µM where present
Summary of the method: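 The apparent Kd is reported as the median of filtered per-cluster binding-curve fits. To get these curves, designs transcribed by stalled E. coli RNA polymerase on Illumina sequencing-chip clusters were titrated with SNAP-549-labelled MS2 coat protein from 0.7 or 1.5 nM, doubling to 3 µM. Titrations were run without and then with constant ligand in 100 mM Tris-HCl pH 7.5, 80 mM KCl, 4 mM MgCl2, BSA, DTT, yeast tRNA and Tween-20, and green signal was normalised to red-channel RNA signal and control-cluster median Fmax.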

[1] = designed as: ON switch for flavin mononucleotide, no ligand
[2] = ligand present: flavin mononucleotide, designed as: ON switch for flavin mononucleotide
[3] = designed as: OFF switch for flavin mononucleotide, no ligand
[4] = ligand present: flavin mononucleotide, designed as: OFF switch for flavin mononucleotide

## UUACUCAUGUAAGGAUAUGCAGCCGUUUCGGCUGCAGAAGGUACUAUAAUACAUGAGGAUCACCCAUGUCUAUUUAAUUUUUAC
[1]
  apparent Kd: 42.6 nM
[2]
  apparent Kd: 24.2 nM

## UUACUCAUGUAAGGAUAUGCAGCCGUUUCGGCUGCAGAAGGUACUAUAAUACAUGAGGAUCACCCAUGUCUCUAUUAUUUAGUG
[1]
  apparent Kd: 52.8 nM
[2]
  apparent Kd: 87.5 nM

## UUACUCAUGUAAGGAUAUGUAGCCGUUUCGGCUGCAGAAGGUACUAUAAUACAUGAGGAUCACCCAUGUCUUUUUAAUUUAGAC
[1]
  apparent Kd: 69.3 nM
[2]
  apparent Kd: 39.8 nM

## UUACUGUUAUAGAAGGGUAUUUGGGAAUUACAUGAGGAUCACCCAUGUUUUAUAGGAUAUGUAUAUAGUAUUUAAUCAAGUUUA
[3]
  apparent Kd: 17.8 nM
[4]
  apparent Kd: 15.7 nM

## UUAGACGUCGUAGGAUAUGUAGGAUAUUCCUACAUGAGGAUCACCCAUGUUGACAUGGAAGAAGGACAGAAGGACGAUGUCCAU
[1]
  apparent Kd: 307 nM
[2]
  apparent Kd: 4.91 nM

## UUAGCGUAAGUAAGGAUAUGCUGGUCGAAAGACCAGCAGAAGGUACAUGAGGAUCACCCAUGUGGAUUCGUUAU
[3]
  apparent Kd: 27.8 nM
[4]
  apparent Kd: 92.6 nM

## UUAUACAUUCGAGGAUAUCGGAGAGAGAUCAUUCGAGAAGGCGAUUCAUGAUGUAUUAUCCUGGACAUGAGGAUCACCCAUGUA
[1]
  apparent Kd: 101 nM
[2]
  apparent Kd: 68.1 nM

## UUAUACGUUGAGGAUAUGCGAAUUAGUAUAGUUGCAGAAGGCGAUACAUGAGGAUCACCCAUGUUCAUGGGCAU
[3]
  apparent Kd: 127 nM
[4]
  apparent Kd: 243 nM

## UUAUAUUUACAAGGAUAUCAAUUAUUUAUACUUCCUACAUGAGGAUCACCCAUGUUUUUAUAUUUUGAGAAGGUGUAAUGUCGG
[1]
  apparent Kd: 38.5 nM
[2]
  apparent Kd: 33.7 nM

## UUAUCUCAUGAGAAGGACAUGAGGAUCACCCAUGUAGGAUAUCAUGGGUCAGAGGAAUUGAAUCUUCGGAUUCAAUUACUCUUC
[1]
  apparent Kd: 72 nM
[2]
  apparent Kd: 12.2 nM

## UUAUGCUUUGAGAAGGUACAAACUACAUAUUGCGCACAUGAGGAUCACCCAUGUUGGUGAAUAAGUAAGGAUAUUAGACUGUGC
[3]
  apparent Kd: 133 nM
[4]
  apparent Kd: 102 nM

## UUAUGUCGCGUAGGAUAUCACUAGUGUUGUAAUUUAAUUGUAAUUACGAUGUGAGAAGGACGUACACAUGAGGAUCACCCAUGU
[3]
  apparent Kd: 20.3 nM
[4]
  apparent Kd: 16.2 nM

## UUAUGUUUUGUAGGAUAUCAUAAGUUAUGUAUUAUAAUUGAAAUUUUGUUAUGAGAAGGACAUUUACAUGAGGAUCACCCAUGU
[3]
  apparent Kd: 13.6 nM
[4]
  apparent Kd: 9.96 nM

## UUAUGUUUUGUAGGAUAUCAUUAGAUUUGUAUUUUAAUUGUAAUUUAGAUAUGAGAAGGACAUUUACAUGAGGAUCACCCAUGU
[3]
  apparent Kd: 14.7 nM
[4]
  apparent Kd: 10.7 nM

## UUAUGUUUUGUAGGAUAUCAUUAGUUAUGUAUUAUAAUUGAAAUUUUGAUUUGAGAAGGACAUUUACAUGAGGAUCACCCAUGU
[3]
  apparent Kd: 13.4 nM
[4]
  apparent Kd: 9.92 nM

## UUAUUAAGUGUGAGGAUAUGCUGGUCCUUGGAUCAGCAGAAGGCACAUGAGGAUCACCCAUGUAAUAUAUUUAU
[3]
  apparent Kd: 103 nM
[4]
  apparent Kd: 389 nM

## UUAUUGUAUGUAGGAUAUGCAUAUUAUUAUUAUGCAGAAGGACAUGAGGAUCACCCAUGUAUAUUAUUAUUAUAUAUUAUAUAU
[3]
  apparent Kd: 32.3 nM
[4]
  apparent Kd: 60.9 nM

## UUAUUUCCUCAUGUACAUGAGGAACAUGAGGAUCACCCAUGUAGAAGGAUUUCAAUAAAAUUAAAAUAGGAUAUACAUAUAUUU
[3]
  apparent Kd: 68.3 nM
[4]
  apparent Kd: 81.6 nM

## UUAUUUGUACAAGGAUAUCUAUUAUAUUCACAUCCUACAUGAGGAUCACCCAUGUUAUAUAUUUUAGAGAAGGUGUAUUGUCUG
[1]
  apparent Kd: 29.9 nM
[2]
  apparent Kd: 35.3 nM

## UUAUUUUUACAGAAGGUUUAAUAAUAUGUAUGAGAAGGAUAUGUAACAUGAGGAUCACCCAUGUUUUAUUUAUAUGAGGUUCAU
[3]
  apparent Kd: 10.8 nM
[4]
  apparent Kd: 9.27 nM

## UUCAAGUCAGGAUAUCCAUAUUUCUGAUAUAACGGUACUUUGGAGAAGGGACAUGAGGAUCACCCAUGUAAUCU
[3]
  apparent Kd: 24.5 nM
[4]
  apparent Kd: 28.3 nM

## UUCAGCUCGUCAGGAUAUACGUCACUGCUUCGGCAGUGUGGUAAGAUCACAUGAGGAUCACCCAUGUAGAAGGGACGAGCUGAG
[3]
  apparent Kd: 12.3 nM
[4]
  apparent Kd: 312 nM

## UUCAUGUGAGGAUAUAGUACUCCUUCUAUUAUUAUUGAGUAUUAGAAGGCACAUGAGGAUCACCCAUGUAGUAC
[3]
  apparent Kd: 29.8 nM
[4]
  apparent Kd: 43.4 nM

## UUCCUCGUUGUGAGGAUAUCGUCCGUGUUUUGUUACGAGAAGGCACAUGAGGAUCACCCAUGUUUUUUGUUUUU
[3]
  apparent Kd: 39.2 nM
[4]
  apparent Kd: 77.7 nM

## UUCGUGCAGCUUUGCUGUACGCGUACAUGAGGAUCACCCAUGUAGGAUAUGGUACGCUUUGCGUGCUAGAAGGAUAUGGAGAGC
[3]
  apparent Kd: 15.7 nM
[4]
  apparent Kd: 16.3 nM

## UUCGUGUAAGGAUAUACGACCCAUCCCAUUGGGAUGGACACGUAGAAGGUACAUGAGGAUCACCCAUGUGCUCC
[3]
  apparent Kd: 27.3 nM
[4]
  apparent Kd: 135 nM

## UUCUCGAUGUAGAAGGCCGCGUCCGGCUCACGCGGAGGAUAUACAUGAGGAUCACCCAUGUGUUUGUGGCUUAUAUGGUACGAA
[3]
  apparent Kd: 43 nM
[4]
  apparent Kd: 212 nM

## UUCUUGCAAGGAUAUGAUUUAAGUAACAUGAGGAUCACCCAUGUUUUUCCGUUGUUAUGUUCAGAAGGUGCGUGAU
[3]
  apparent Kd: 55.8 nM
[4]
  apparent Kd: 63.3 nM

## UUCUUUGUUGUGAGGAUAUCGUAUUCUUUUUGUUACGAGAAGGCACAUGAGGAUCACCCAUGUUUCUUGAUGUU
[3]
  apparent Kd: 16.9 nM
[4]
  apparent Kd: 45.8 nM

## UUGAGGUGCAAGAAGGAUCACAUGAGGAUCACCCAUGUGAUGUGAAGUCUCGAGAUUUUAUAUCGAUAGGAUAUUGCACCGAAC
[1]
  apparent Kd: 5.13 nM
[2]
  apparent Kd: 5.33 nM

## UUGCCACAUGAGGAUCACCCAUGUGAGGAUAUGGCCCGUUUGGCGUGUGCUGGUUCUGUCAGAAGGCGCGUGGG
[3]
  apparent Kd: 24.5 nM
[4]
  apparent Kd: 21.7 nM

## UUGCCUCAGAACAUGAGGAUCACCCAUGUGCUGCGGGCAACGUAGGAUAUGAUGGUAUGAUACCGUCAGAAGGAUGAUGGUACC
[1]
  apparent Kd: 5.86 nM
[2]
  apparent Kd: 5.32 nM

## UUGCUACAUGAGGAUCACCCAUGUCAGGAUAUAGUGUAUAGCGUGGAAGCUCUGUCGAUUAGAAGGGACUGUCU
[3]
  apparent Kd: 23.7 nM
[4]
  apparent Kd: 25.2 nM

## UUGGAAGUCGUAGGAUAUGUAGGAUAUUCCUACAUGAGGAUCACCCAUGUUGACAUGGAAGAAGGACAGAAGGACGAUGUCCAU
[1]
  apparent Kd: 642 nM
[2]
  apparent Kd: 6.99 nM

## UUGGACAGCUAGAACUGUUAAGUACAUGAGGAUCACCCAUGUCAGGAUAUCCUUCCGCAAUGCGAGGAGAAGGGACAGGGUCCC
[3]
  apparent Kd: 53.7 nM
[4]
  apparent Kd: 124 nM

## UUGGACGUCGUAGGAUACGUAGGAUAUUCCUACAUGAGGAUCACCCAUGUUGACAUGGAAGAAGGACAGAAGGACGAUGUCCAU
[1]
  apparent Kd: 71.6 nM
[2]
  apparent Kd: 4.95 nM

## UUGGACGUCGUAGGAUAUCUAGGAUAUUCCUACAUGAGGAUCACCCAUGUUGACAUGGAAGAAGGACAGAAGGACGAUGUCCAU
[1]
  apparent Kd: 14.9 nM
[2]
  apparent Kd: 11 nM

## UUGGACGUCGUAGGAUAUGUUGGAUAUUCCUACAUGAGGAUCACCCAUGUUGACAUGGAAGAAGGACAGAAGGACGAUGUCCAU
[1]
  apparent Kd: 5.08 nM
[2]
  apparent Kd: 4.49 nM

## UUGGAGUUCGUAGGAUAUGUAGGAUAUUCCUACAUGAGGAUCACCCAUGUAUGCAUGGAAGAAGGACAGAAGGACGAGCUCCAU
[1]
  apparent Kd: 184 nM
[2]
  apparent Kd: 13 nM

## UUGGUAUUUGUAGGAUAUCUGUCGCCACCGUGUGGAGAAGGACGAACAUGAGGAUCACCCAUGUAUCAUGGUGUGGGCUUUGUU
[3]
  apparent Kd: 757 nM
[4]
  apparent Kd: 710 nM

## UUGUUAAGGAGAGGAUAUUGACAUGAGGAUCACCCAUGUACAUGGGAGUGUUUACUGAAUUCUUACGAGAAGGCUUACAUAUUU
[3]
  apparent Kd: 216 nM
[4]
  apparent Kd: 102 nM

## UUGUUCUGAGGAUAUACAUGAGGAUCACCCAUGUGUUUCUGCUUGGUGUCUUGCGUUUGUAGAAGGCUGUUCUC
[3]
  apparent Kd: 26.5 nM
[4]
  apparent Kd: 28 nM

## UUGUUGUAUGAAGGAUAUACUUAACAUGAGGAUCACCCAUGUGGUGUUGUGAGUGAGUGAGUUUAGUAGAAGGUCAAUUCUUUU
[3]
  apparent Kd: 221 nM
[4]
  apparent Kd: 201 nM

## UUGUUGUAUGUAGGAUAUGCGUAUUGUUAUUAUGCAGAAGGACAUGAGGAUCACCCAUGUAUAUUAUUAUUAUAUAUUAUAUAU
[3]
  apparent Kd: 26.3 nM
[4]
  apparent Kd: 43.5 nM

## UUGUUGUGAGGAUAUCCAAUAUAUGACAUGAGGAUCACCCAUGUUUCCACUCGUACCUCCGGAGAAGGCACUUAUU
[3]
  apparent Kd: 31.7 nM
[4]
  apparent Kd: 28.7 nM

## UUGUUGUGUGUAGGAUAUGCAUAUUAUUAUUAUGCAGAAGGACAUGAGGAUCACCCAUGUGUAUUAUUAUUAUAUAUUAUAUAU
[3]
  apparent Kd: 24.6 nM
[4]
  apparent Kd: 38 nM

## UUUAAGUCAGGAUAUCGUUAAUUUAAUUAUUUAUUUUAGUUCGAGAAGGGACAUGAGGAUCACCCAUGUAAUUU
[3]
  apparent Kd: 40.5 nM
[4]
  apparent Kd: 63.1 nM

## UUUACAUGAGGAUCACCCAUGUAUAGAACGGUUAAUCAAAGUGAGGAUAUACAUAAUUUUGUAUUGUAGAAGGCACUGGGUACA
[1]
  apparent Kd: 15.2 nM
[2]
  apparent Kd: 19.3 nM

## UUUACGUGAGGAUAUGCGAAUAGAACGUAAGACAUACAGACGCAGAAGGCACAUGAGGAUCACCCAUGUGAACC
[3]
  apparent Kd: 20.5 nM
[4]
  apparent Kd: 41.4 nM

## UUUAGUUCAGGAUAUGUAGAUUUUAACAUGAGGAUCACCCAUGUAAAUCCUGAUCCUGCUACAGAAGGGAACAUUU
[3]
  apparent Kd: 17 nM
[4]
  apparent Kd: 20.7 nM

## UUUAUAAAGAAAGGAUAUAGUAUAAUAAUUUAAUUAGAAGGUUCACACAUGAGGAUCACCCAUGUAUGAGGAUCACCCAUGUAU
[3]
  apparent Kd: 35.2 nM
[4]
  apparent Kd: 29.1 nM

## UUUAUAUAGUAAGGAUAUGUAUUAUUUUUUACAACAGAAGGUACUGACAUGAGGAUCACCCAUGUUUUAGUGUGGGCAUGUAGU
[3]
  apparent Kd: 296 nM
[4]
  apparent Kd: 364 nM

## UUUAUGUCAGGAUAUACAUGAGGAUCACCCAUGUAUAUCUAAAAAUAUACAUGGGAAUGUAGAAGGGACCUCCU
[3]
  apparent Kd: 53 nM
[4]
  apparent Kd: 46.3 nM

## UUUAUGUGAGGAUAUAGUACUCCUUCUAUUAUUUUUGAGUACUAGAAGGCACAUGAGGAUCACCCAUGUAGUAC
[3]
  apparent Kd: 22.5 nM
[4]
  apparent Kd: 48.6 nM

## UUUAUUUAGGCAGGAUAUACAUGUAUAUAUAUUUCUUUAUAUCUUAUUACAUGAGGAUCACCCAUGUAGAAGGGCCUUAUUAUA
[3]
  apparent Kd: 17.3 nM
[4]
  apparent Kd: 23.6 nM
